Laboratory results from ChEMBL document CHEMBL1149787, “Synthesis and cannabinoid activity of 1-substituted-indole-3-oxadiazole derivatives: novel agonists for the CB1 receptor” (Eur J Med Chem, 2008).
Calls of active or inactive are those of the source. The rule behind the calls is not given here.

How the values were obtained:
[1] = target: Cannabinoid receptor 1 (Mus musculus) (UniProt P47746); test: Agonist activity at CB1 receptor in electrically-stimulated Swiss mouse vas deferens at 1.0 uM; type: functional, tissue-based
Chain of Cannabinoid receptor 1 (Mus musculus) (P47746 whole entry): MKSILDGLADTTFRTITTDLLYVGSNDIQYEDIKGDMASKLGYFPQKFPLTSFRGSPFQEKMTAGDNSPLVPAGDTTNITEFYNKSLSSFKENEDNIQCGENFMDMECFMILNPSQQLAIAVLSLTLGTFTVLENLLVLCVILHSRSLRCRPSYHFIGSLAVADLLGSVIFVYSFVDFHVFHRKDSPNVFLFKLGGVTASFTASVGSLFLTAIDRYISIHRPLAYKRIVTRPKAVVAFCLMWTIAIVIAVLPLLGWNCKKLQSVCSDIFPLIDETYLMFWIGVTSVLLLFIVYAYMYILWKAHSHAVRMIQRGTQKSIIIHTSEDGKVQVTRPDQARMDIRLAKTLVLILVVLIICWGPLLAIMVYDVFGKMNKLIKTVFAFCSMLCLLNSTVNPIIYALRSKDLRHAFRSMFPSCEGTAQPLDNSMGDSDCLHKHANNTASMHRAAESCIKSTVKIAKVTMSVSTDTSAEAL
Method in brief: (§1)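 Electrically stimulated mouse vas deferens. Prostatic end tied between parallel field electrodes, epididymal end attached to an isometric force transducer. Tissue stretched by 0.5 g force, equilibrated 10 min, then stimulated with trains of three pulses (4 Hz, 0.5 ms, 100 V) every 20 s. Effect taken as % decrease of pre-drug twitch force; single concentrations expressed relative to vehicle.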

[2] = target: Cannabinoid receptor 1 (Rattus norvegicus) (UniProt P20272); test: (§2) Displacement of [3H]SR141716A from CB1 receptor in Sprague-Dawley rat cerebellum membrane; type: tissue-based
Chain of Cannabinoid receptor 1 (Rattus norvegicus) (P20272 whole entry): as the sequence (P47746 whole entry) above, with D95E counted along it

Cannabinoid receptor 1 [3] = target: Cannabinoid receptor 1 (Rattus norvegicus, UniProt P20272); test: as §2; type: tissue-based
Chain of Cannabinoid receptor 1 (Rattus norvegicus, UniProt P20272) (P20272 whole entry): as the sequence (P47746 whole entry) above, with D95E counted along it

[4] = target: Cannabinoid receptor 1 (Mus musculus) (UniProt P47746); test: Agonist activity at CB1 receptor in electrically-stimulated Swiss mouse vas deferens; type: functional, tissue-based; method in brief: as §1
Cannabinoid receptor 2 [5] = target: T1, Cannabinoid receptor 2 (Rattus norvegicus, UniProt Q9QZN9); test: (§3) Displacement of [3H]WIN-55212-2 from CB2 receptor in Sprague-Dawley rat spleen membrane; type: cell membranes
T1 sequence (Q9QZN9 whole entry): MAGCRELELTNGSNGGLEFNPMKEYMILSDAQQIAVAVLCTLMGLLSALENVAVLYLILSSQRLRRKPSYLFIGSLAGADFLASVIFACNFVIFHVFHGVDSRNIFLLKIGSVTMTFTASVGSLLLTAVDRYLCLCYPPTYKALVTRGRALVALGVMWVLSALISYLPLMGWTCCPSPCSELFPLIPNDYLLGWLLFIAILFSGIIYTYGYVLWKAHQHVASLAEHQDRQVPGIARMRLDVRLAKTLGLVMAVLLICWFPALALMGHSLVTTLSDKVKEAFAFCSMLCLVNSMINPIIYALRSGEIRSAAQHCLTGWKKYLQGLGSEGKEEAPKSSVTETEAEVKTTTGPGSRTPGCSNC

[6] = target: T2, Cannabinoid receptor 2 (Rattus norvegicus) (UniProt Q9QZN9); test: as §3; type: cell membranes
T2 sequence (whole entry): T1 sequence (Q9QZN9 whole entry)

Cannabinoid receptor 1 [7] = target: Cannabinoid receptor 1 (Homo sapiens, UniProt P21554); test: Agonist activity at CB1 receptor; type: functional
Chain of Cannabinoid receptor 1 (Homo sapiens, UniProt P21554) (P21554 whole entry): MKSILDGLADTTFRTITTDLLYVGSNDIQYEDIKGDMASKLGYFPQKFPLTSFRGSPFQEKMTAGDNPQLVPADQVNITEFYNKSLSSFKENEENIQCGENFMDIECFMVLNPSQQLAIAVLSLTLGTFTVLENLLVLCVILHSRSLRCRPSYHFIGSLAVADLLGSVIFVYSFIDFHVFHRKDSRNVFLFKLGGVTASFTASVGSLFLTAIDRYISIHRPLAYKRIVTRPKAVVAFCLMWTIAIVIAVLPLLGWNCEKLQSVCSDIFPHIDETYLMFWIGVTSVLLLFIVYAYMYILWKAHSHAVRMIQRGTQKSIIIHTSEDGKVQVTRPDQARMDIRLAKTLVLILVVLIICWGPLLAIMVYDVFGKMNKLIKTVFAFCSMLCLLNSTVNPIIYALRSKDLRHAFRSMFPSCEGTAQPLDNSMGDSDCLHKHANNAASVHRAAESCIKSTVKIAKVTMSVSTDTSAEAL

[8] = Selectivity for CB2 receptor over CB1 receptor
Cannabinoid receptor 2 [9] = target: Cannabinoid receptor 2 (Homo sapiens, UniProt P34972); test: Activity at CB2 receptor
Chain of Cannabinoid receptor 2 (Homo sapiens, UniProt P34972) (P34972 whole entry): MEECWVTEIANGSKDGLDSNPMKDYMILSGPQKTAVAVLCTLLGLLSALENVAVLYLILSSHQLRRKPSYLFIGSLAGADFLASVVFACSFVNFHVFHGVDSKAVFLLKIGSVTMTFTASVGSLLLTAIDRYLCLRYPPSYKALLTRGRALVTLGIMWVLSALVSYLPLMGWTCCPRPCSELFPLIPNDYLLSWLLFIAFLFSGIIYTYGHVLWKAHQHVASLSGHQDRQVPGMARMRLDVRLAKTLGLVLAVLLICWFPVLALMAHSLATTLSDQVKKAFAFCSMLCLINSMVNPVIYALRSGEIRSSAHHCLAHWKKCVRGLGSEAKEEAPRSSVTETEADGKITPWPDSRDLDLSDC

[10] = target: T2, Cannabinoid receptor 2 (Rattus norvegicus); test: Displacement of [3H]WIN-55212-2 from CB2 receptor in Sprague-Dawley rat spleen membrane at 10 uM; type: cell membranes
Method in brief: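 Spleen membranes from Sprague Dawley rats (supernatant spun at 23,800g, pellet kept) in tris-HCl pH 7.4 with MgCl2 and EGTA. 30.0 µg protein per tube with 1.0 mg/mL BSA, 0.2 nM [3H]WIN-55,212-2 and test drug, triplicate, 30 °C for 90 min. Nonspecific binding defined with 1.0 µM unlabelled WIN-55,212-2. Filtration, scintillation counting, nonlinear regression; means of at least four estimates.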

`COc1ccc(Cc2noc(-c3cn(CCN4CCOCC4)c4ccccc34)n2)cc1` gave an inhibition [1] of 39.2%.
With `O=C(Cn1cc(-c2nc(Cc3ccccc3Cl)no2)c2ccccc21)N1CCOCC1` the Activity [2] was “inactive”.
`O=C1NC(Cn2cc(-c3nc(Cc4ccccc4)no3)c3ccccc32)CO1` (stereo unspecified) gave an inhibition [1] of 15.8% and an IC50 (Cannabinoid receptor 1 [3]) of 6.1 µM.
`c1ccc(Cc2noc(-c3cn(CCN4CCOCC4)c4ccccc34)n2)cc1` gave an agonist potency (pEC50) [4] of 7, an IC50 (Cannabinoid receptor 1 [3]) of 2.62 µM and an IC50 (Cannabinoid receptor 2 [5]) of 1.1 µM.
`CC(=O)Oc1cn(CCN2CCOCC2)c2ccccc12` showed an inhibition [1] of 81.8%.
In the case of `O=C(Cn1cc(-c2nc(-c3ccccc3)no2)c2ccccc21)N1CCOCC1`, the inhibition [1] is reported as -5.29% and the Activity [6] is reported as “inactive”.
For `COc1ccc(C(=O)c2c(C)n(CCN3CCOCC3)c3ccccc23)cc1` [PRAVADOLINE], the IC50 (Cannabinoid receptor 1 [7]) was 0.453 µM.
For `Brc1ccc(Cc2noc(-c3cn(CCN4CCOCC4)c4ccccc34)n2)cc1`, the inhibition [1] was 58% and the IC50 (Cannabinoid receptor 1 [3]) was 6.2 µM.
For `Clc1ccccc1Cc1noc(-c2cn(CCN3CCOCC3)c3ccccc23)n1`, the inhibition [1] was 95% and the IC50 (Cannabinoid receptor 1 [3]) was 7.4 µM.
`CCCCC(C)(C)c1cc(O)c2c(c1)OC(C)(C)[C@H]1CC=C(CO)C[C@H]21` gave an IC50 (Cannabinoid receptor 1 [3]) of 3.22 µM.
For `COc1ccc2c(c1)c(CCN1CCOCC1)c(C)n2C(=O)c1cccc(Cl)c1Cl`, the Selectivity ratio [8] was 160.
In the case of `O=C(c1nc(-c2ccccc2)no1)c1cn(CCN2CCOCC2)c2ccccc12`, the inhibition [1] is reported as 44.3% and the Activity [6] is reported as “inactive”.
For `c1ccc2cc(Cc3noc(-c4cn(CCN5CCCC5)c5ccccc45)n3)ccc2c1`, the inhibition [1] was 78.6%.
`O=C(O)CCCCn1cc(-c2nc(Cc3ccc4ccccc4c3)no2)c2ccccc21` showed an inhibition [1] of 53.6%.
With `COc1ccc(C(=O)c2c3n(c4ccccc24)C(CN2CCOCC2)CC3)cc1` (stereo unspecified) the IC50 (Cannabinoid receptor 1 [7]) was 0.00032 µM.
With `c1ccc(Cc2noc(-c3cn(CCN4CCOCC4)cn3)n2)cc1` the inhibition [1] was 46.8% and the Activity [2] was “inactive”.
Work on `Cc1c(CCN2CCOCC2)c2ccccc2n1C(=O)c1cccc2ccccc12` yielded a Ki (Cannabinoid receptor 2 [9]) of 0.0085 µM and a Selectivity ratio [8] of 160.
For `O=C(Cn1cc(-c2nc(Cc3ccccc3)no2)c2ccccc21)N1CCOCC1`, the inhibition [1] was 17% and the Activity [6] was “inactive”.
`CCCCCn1cc(-c2nc(Cc3ccccc3)no2)c2ccccc21` gave an inhibition [1] of 100% and an IC50 (Cannabinoid receptor 1 [3]) of 8.8 µM.
With `c1ccc(Cc2noc(-c3cn(CCN4CCCC4)c4ccccc34)n2)cc1` the agonist potency (pEC50) [4] was 7.2.
`c1ccc(CCc2noc(-c3cn(CCN4CCOCC4)c4ccccc34)n2)cc1` showed an inhibition [1] of 90% and an IC50 (Cannabinoid receptor 1 [3]) of 6.8 µM.
`c1ccc(-c2ccc(-c3noc(-c4cn(CCN5CCOCC5)c5ccccc45)n3)cc2)cc1` showed an inhibition [1] of 11.4%, an IC50 (Cannabinoid receptor 1 [3]) of 1.52 µM and an inhibition [10] of 14%.
Work on `c1ccc(-c2noc(-c3cn(CCN4CCOCC4)c4ccccc34)n2)cc1` yielded an agonist potency (pEC50) [4] of 6.47, an IC50 (Cannabinoid receptor 1 [3]) of 0.25 µM and an IC50 (Cannabinoid receptor 2 [5]) of 4.03 µM.
In the case of `CCOC(=O)CCCCn1cc(-c2nc(Cc3ccc4ccccc4c3)no2)c2ccccc21`, the inhibition [1] is reported as 41.6%.
`c1csc(Cc2noc(-c3cn(CCN4CCOCC4)c4ccccc34)n2)c1` showed an inhibition [1] of 81% and an IC50 (Cannabinoid receptor 1 [3]) of 6.8 µM.
With `c1ccc(Cc2noc(-c3cn(CCN4CCCCC4)c4ccccc34)n2)cc1` the agonist potency (pEC50) [4] was 5.6 and the IC50 (Cannabinoid receptor 1 [3]) was 5.6 µM.
With `O=C(c1nc(Cc2ccccc2)no1)c1cn(CCN2CCOCC2)c2ccccc12` the inhibition [1] was 22.4%.
In the case of `c1ccc2cc(Cc3noc(-c4cn(CCN5CCOCC5)c5ccccc45)n3)ccc2c1`, the inhibition [1] is reported as 95.6%.
